From the M2OR odorant receptor database

Target: T1, OR1A1 (Homo sapiens) (UniProt Q9P1Q5)
T1 sequence (whole entry): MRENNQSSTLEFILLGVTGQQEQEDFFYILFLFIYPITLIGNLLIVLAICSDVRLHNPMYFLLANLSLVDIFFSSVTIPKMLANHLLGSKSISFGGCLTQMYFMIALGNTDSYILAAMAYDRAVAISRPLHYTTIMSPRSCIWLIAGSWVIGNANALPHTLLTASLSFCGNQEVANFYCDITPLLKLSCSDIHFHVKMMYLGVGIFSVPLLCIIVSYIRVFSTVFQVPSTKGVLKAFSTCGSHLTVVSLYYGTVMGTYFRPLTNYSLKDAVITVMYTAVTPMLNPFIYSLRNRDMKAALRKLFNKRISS
Settings: stereoisomer not certain
In short: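 Each receptor–molecule pair is labelled responsive or non-responsive (inactive) according to whether the original authors judged the measured signal statistically different from baseline. The data were taken from the main text and supplementary material of published papers and checked for typos and inconsistencies. Assay methods differed by source, with transient luciferase assays in mammalian cell lines being common.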

Structure (SMILES)	odorant receptor agonist call;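 note: active if original authors judged signal statistically different from baseline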
CCCC(=O)OCC	inactive
CCCCC1OC(=O)CC1C (stereo unspecified)	inactive
CC(C)=CCCC(C)CC(=O)O (stereo unspecified)	inactive
OCCc1ccccc1	inactive
CC(=O)CC(C)(C)S	inactive
CCC=CCCC=CC=O	inactive
CN(C)C	inactive
CCC(=O)C1=NCCC1	inactive
CC(=O)OCC=Cc1ccccc1	inactive
COCCC(C)(C)S	inactive
C=Cc1ccc(O)cc1	inactive
CCCSSCCC	inactive
CCC(C)C=O (stereo unspecified)	inactive
CCCCCCC1CCC(=O)O1 (stereo unspecified)	inactive
Cc1nccnc1C	inactive
CC(=O)C(C)O (stereo unspecified)	inactive
CC=CC(=O)C(C)CC (stereo unspecified)	inactive
CSCCC=O	inactive

Structure (SMILES)	odorant receptor agonist call;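 note: active if original authors judged signal statistically different from baseline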
O=C([O-])CCC(=O)[O-].[H+].[H+]	inactive
CCCSSSC	inactive
CCCCC(=O)CC	active
CC(=O)C=CC1=C(C)CCCC1(C)C	inactive
CCC(C)c1nccnc1OC (stereo unspecified)	inactive
CC(=O)OCCc1ccccc1	active
CC(=O)O	inactive
CCCC1CCCC(=O)O1 (stereo unspecified)	inactive
CCC=CCCC=O	inactive
CC(C)(S)CCOC=O	inactive
CC(=O)OCC=C(C)C	inactive
C=CC(C)=CCC=C(C)CCC=C(C)C	inactive
COc1ccc(C)cc1O	inactive
COc1cc(C(=O)O)ccc1O	inactive
C=CCOC(=O)CCCCCC	active
CC(C)=CCCC(C)CC=O (stereo unspecified)	active
CCCCCCO	inactive
CCCCC(=O)OCC	inactive
